Active and inactive are the calls of the source. The calls are words filed in the database; no cut-off is given here.
Tests used:
Format in all cases: functional, cell-based
[1] = biological target: T1, Glucose-dependent insulinotropic receptor (Homo sapiens) (UniProt Q8TDV5); assay: Agonist activity at human GPR119 expressed in HEK293 cells assessed as cAMP accumulation after 60 mins relative to OEA
T1 sequence (whole entry): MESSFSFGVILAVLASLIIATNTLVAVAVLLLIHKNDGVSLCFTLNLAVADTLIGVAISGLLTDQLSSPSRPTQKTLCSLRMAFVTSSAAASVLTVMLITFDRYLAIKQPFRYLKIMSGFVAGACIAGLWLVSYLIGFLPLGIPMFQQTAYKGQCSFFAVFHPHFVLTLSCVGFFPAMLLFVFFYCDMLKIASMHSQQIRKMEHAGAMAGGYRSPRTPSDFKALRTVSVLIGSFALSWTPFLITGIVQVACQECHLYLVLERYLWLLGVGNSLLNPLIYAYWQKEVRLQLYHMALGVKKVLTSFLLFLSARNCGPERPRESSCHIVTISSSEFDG
Method in brief: (§1)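 HEK293 cells (4x10³/well) seeded, after 24h transiently transfected with human GPR119 expression plasmid via Lipofectamine/Plus; 24h later exposed to compounds in KRBH with 0.1% BSA and 500 μM IBMX, 60 min, 37 C. Lysed 10 min at room temperature (50 mM phosphate, 1 M KF, 1.25% Triton X-100, pH 7.0); cAMP read by HTRF. EC50 taken as concentration giving 50% of OEA cAMP stimulation; %max relative to OEA maximal effect.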

[2] = biological target: T2, Glucose-dependent insulinotropic receptor (Homo sapiens, UniProt Q8TDV5); assay: Agonist activity at human GPR119 expressed in HEK293 cells assessed as cAMP accumulation after 60 mins; method in brief: as §1
T2 sequence (Q8TDV5 whole entry): T1 sequence (whole entry)

[3] = biological target: T1, Glucose-dependent insulinotropic receptor (Homo sapiens); assay: Agonist activity at human GPR119 expressed in HEK293 cells assessed as cAMP accumulation at 10 uM after 60 mins relative to OEA; method in brief: as §1
[4] = biological target: T1, Glucose-dependent insulinotropic receptor (Homo sapiens); assay: Agonist activity at human GPR119 expressed in HEK293 cells assessed as cAMP accumulation at 10 uM after 60 mins

Row | Structure (SMILES) | Emax [1] [%] | EC50 [2] [µM] | Emax [3] | Activity [4]
1 | COc1cc2nc(Nc3ccc(S(C)(=O)=O)cc3F)nc(OC3CCN(C(=O)OC(C)(C)C)CC3)c2cc1OC | 19.7 | > 10 |  | 
2 | COc1cc2nc(Nc3ccc(S(C)(=O)=O)cc3)nc(NC3CC4CCC(C3)N4C(=O)OC(C)(C)C)c2cc1OC (centres undefined) | 17 | > 10 |  | 
3 | COc1cc2nc(OC3CCN(C(=O)OC(C)(C)C)CC3)nc(Nc3ccc(S(C)(=O)=O)cc3)c2cc1OC | 17.9 | > 10 |  | 
4 | COc1cc2nc(Nc3ccc(S(C)(=O)=O)cc3F)nc(OCC3CCN(C(=O)OC(C)(C)C)CC3)c2cc1OC | 21.3 | > 10 |  | 
5 | COc1cc2nc(OCC3CCN(C(=O)OC(C)(C)C)CC3)nc(Nc3ccc(S(C)(=O)=O)cc3F)c2cc1OC | 33.2 | > 10 |  | 
6 | COc1cc2nc(N3CCC4CCC(C3)N4Cc3ccccc3)nc(Nc3ccc(S(C)(=O)=O)cc3)c2cc1OC (racemic) | 23.4 | > 10 |  | 
7 | COc1cc2nc(Nc3ccc(S(C)(=O)=O)cc3)nc(OCC3CCN(C(=O)OC(C)(C)C)CC3)c2cc1OC | 17.4 | > 10 |  | 
8 | COc1cc2nc(OCC3CCN(C(=O)OC(C)(C)C)CC3)nc(Nc3ccc(S(C)(=O)=O)cc3)c2cc1OC |  |  | inactive | inactive
9 | COc1cc2nc(NCC3CC4CCC(C3)N4C(=O)OC(C)(C)C)nc(Nc3ccc(S(C)(=O)=O)cc3F)c2cc1OC (centres undefined) | 53.7 | 1 |  | 
10 | CCCCCCCC/C=C\CCCCCCCC(=O)NCCO [OLEOYLETHANOLAMIDE] |  | 2.2 |  | 
11 | COc1cc2nc(Nc3ccc(S(C)(=O)=O)cc3)nc(NCC3CC4CCC(C3)N4C(=O)OC(C)(C)C)c2cc1OC (centres undefined) | 15.1 | > 10 |  | 
12 | COc1cc2nc(N3CCC4CCC(C3)N4C(=O)OC(C)(C)C)nc(Nc3ccc(S(C)(=O)=O)cc3F)c2cc1OC (racemic) | 56.9 | 1 |  | 
13 | COc1cc2nc(N3CCC4CCC(C3)N4C(=O)OC(C)(C)C)nc(Nc3ccc(S(C)(=O)=O)cc3)c2cc1OC (racemic) | 32.7 | > 10 |  | 
14 | COc1cc2nc(Nc3ccc(S(C)(=O)=O)cc3)nc(N3CCC4CCC(C3)N4C(=O)OC(C)(C)C)c2cc1OC (racemic) | 37.5 | > 10 |  | 
15 | COc1cc2nc(N3CCC4CCC(C3)N4Cc3ccccc3)nc(Nc3ccc(S(C)(=O)=O)cc3F)c2cc1OC (racemic) | 44.3 | > 10 |  | 
16 | COc1cc2nc(NC3CC4CCC(C3)N4C(=O)OC(C)(C)C)nc(Nc3ccc(S(C)(=O)=O)cc3F)c2cc1OC (centres undefined) | 46.2 | 1 |  | 
17 | COc1cc2nc(OC3CCN(C(=O)OC(C)(C)C)CC3)nc(Nc3ccc(S(C)(=O)=O)cc3F)c2cc1OC | 19.6 | > 10 |  | 
18 | COc1cc2nc(Nc3ccc(S(C)(=O)=O)cc3)nc(OC3CCN(C(=O)OC(C)(C)C)CC3)c2cc1OC | 20.6 | > 10 |  | 
19 | COc1cc2nc(NCC3CC4CCC(C3)N4C(=O)OC(C)(C)C)nc(Nc3ccc(S(C)(=O)=O)cc3)c2cc1OC (centres undefined) | 19.9 | > 10 |  | 
20 | COc1cc2nc(Nc3ccc(S(C)(=O)=O)cc3)nc(N3CCC4CCC(C3)N4Cc3ccccc3)c2cc1OC (racemic) | 32.8 | > 10 |  | 

Reference: ChEMBL document CHEMBL2331248, “Synthesis and biological evaluation of novel 2,4-disubstituted quinazoline analogues as GPR119 agonists” (Bioorg Med Chem, 2013)
